Only some compounds are listed: those with a hit (about 3.1% of all), similar ones and a draw of the others.
Ecoli rRNA inh – inhibits bacterial ribosomal RNA function over humanized ribosomes; E. coli WT GFP vs humanized-ribosome RFP mutants, fluorescence, 24 h; active compounds read low; DMSO median 0, no signal -100; GFP signal change (wild-type ribosome), % (concentration not given with the values); 350,000 tested, 1.6% active;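 active = significant combined selectivity score with lowered wild-type GFP, culture density cut under 30%, mutant RFP and density less affected; inactive = any of these conditions unmet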
E-selectin induc – E-selectin induction on HUVECs. P16581. 260,000 tested, 0.37% active. HUVEC E-selectin immunofluorescence imaging; normalized: neutral wells 0, TNF-alpha wells 100. activation, % at 7.58 µM;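 active = mean E-selectin-positive cell signal at least 10% of the positive control, reached in at least 60% of replicates, without over 20% cell loss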
Target sequence (P16581 whole entry, looked up): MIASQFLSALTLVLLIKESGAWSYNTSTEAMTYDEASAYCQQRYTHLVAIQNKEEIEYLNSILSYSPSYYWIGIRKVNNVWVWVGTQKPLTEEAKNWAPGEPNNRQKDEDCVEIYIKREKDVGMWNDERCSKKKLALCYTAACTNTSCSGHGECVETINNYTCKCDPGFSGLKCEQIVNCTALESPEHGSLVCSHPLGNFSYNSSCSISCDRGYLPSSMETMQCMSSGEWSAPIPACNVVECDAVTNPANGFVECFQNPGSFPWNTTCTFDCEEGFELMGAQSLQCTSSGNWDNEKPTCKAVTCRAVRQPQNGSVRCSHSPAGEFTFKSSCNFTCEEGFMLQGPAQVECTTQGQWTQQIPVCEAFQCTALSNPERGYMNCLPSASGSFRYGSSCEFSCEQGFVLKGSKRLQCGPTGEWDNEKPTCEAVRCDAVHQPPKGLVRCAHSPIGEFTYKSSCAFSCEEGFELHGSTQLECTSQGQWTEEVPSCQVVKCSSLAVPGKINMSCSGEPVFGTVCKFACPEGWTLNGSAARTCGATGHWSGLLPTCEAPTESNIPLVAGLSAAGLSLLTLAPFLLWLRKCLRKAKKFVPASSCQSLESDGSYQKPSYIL
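Read-out: % PE-positive cells | Test system: HUVEC | Doses: One compound dose added by pin transfer | Buffer or medium: EGM-2 over gelatin coat | Signal: Immunofluorescence imaging | Benchmarks: TNF-alpha, DMSO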
Cneo AK release – causes C. neoformans cell lysis; 360,000 tested, 0.2% active; AID 651654; adenylate kinase release luminescence, 4 h; normalised: neutral wells 0, clomiphene wells 100; lysis activity, % at 15 µM;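 active = mean lysis activity across replicates of at least 80%, whatever share of replicates individually reach that level; inactive = mean lysis activity below 80%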
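read-out = cell lysis signal | test system = log-phase Cryptococcus neoformans yeast cells | input = cells at 5 × 10^6 per mL | medium = fresh YPD growth medium | signal = luminescent adenylate kinase detection reagent | timing = 4 h at 37 °C static, read 1 h later | dosing = single dose | controls = Clomiphene as positive lysis control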
miR-122 sensor – inhibitors of miR-122 in Huh7 cells; Huh7 miR-122 Renilla luciferase sensor, 48 h; neutral wells = 0, positive control = 100; activation (reporter increase), % at 12.5 µM; 340,000 tested, 0.3% active; AID 602342;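 active = mean replicate activation score at least 90 and every replicate individually at or above 90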;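 note: higher luciferase means less miR-122 activity so hits act as miR-122 inhibitors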
DENV2 CPE rescue – protects cells from dengue virus 2 cytopathic effect. DENV2-infected cells, cytopathic effect rescue, plate reader. CPE inhibition, % at 9.99 µM. 350,000 tested, 1.7% active; in the data active = CPE inhibition above about 20%, passing the limit was not always enough; tested in BHK-21 cells;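 note: 0% = median of neutral control wells and 100% = median of positive control wells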
An asterisk follows results filed as active; nt = not tested or not shown; [ ] = another dose, or the depositor's remark.

SMILES	Ecoli rRNA inh	E-selectin induc	Cneo AK release	miR-122 sensor	DENV2 CPE rescue
COc1ccc2ccccc2c1CNCc1ccc(C)cc1	-11.1	nt	-2.8	-14.7	-8.5
COc1ccc(-c2ccc([C@@H]3[C@H]4CN(CC5CCOCC5)CCCCN4[C@H]3CO)cc2)cc1	1.1	-0.4	-1.5	-0.6[16.7 µM]	62.8*
CC(C)[C@@H]1CC[C@@H](C)C[C@H]1OC[B-](F)(F)F	-12.7	0.0	nt	nt	-8.3
Cc1ccc(S(=O)(=O)N(CC(=O)NCc2ccc(F)cc2)C(=O)N2CCN(C)CC2)cc1	5.3	0.0	-1.0	-5.0	31.0*
CCNC(=O)N1C[C@H]2CON(C)[C@H]2C[C@H]1c1ccc(N2CCCCC2)cc1	36.7	-0.2	nt	nt	17.6
CCOc1cc(C)c(S(=O)(=O)Nc2ccc(Cl)cn2)cc1C	nt	-0.6	2.5	124.0*	nt
O=C(Cc1cccnc1)N[C@H]1CC[C@@H](CCn2cc(-c3ccccc3F)nn2)O[C@H]1CO	-0.4	0.3	5.8	nt	6.7
N#Cc1cccc(-c2ccc3c(c2)[C@@H]2[C@@H](CCN2S(=O)(=O)c2ccccc2)[C@@H](CO)N3)c1	-12.2	-0.3	-8.6	-8.4[16.7 µM]	-3.1
O=C(COC(=O)c1ccccc1)NCC1COc2ccccc2O1 (stereo not drawn)	4.0	-0.4	-1.2	-4.8	-1.1
CCC1=C(OC(=O)N(CC)CC)N2C(=O)OC(=NCC(=O)OC)[C@]2(Cc2ccccc2)[C@H]2C1=CC[C@H]1C(=O)NC(=O)[C@H]12	2.7	-0.1	2.4	nt	23.3*
Cc1noc(C)c1S(=O)(=O)Nc1ccc2c(c1)C(=O)N([C@H](C)CO)C[C@H](C)[C@@H](CN(C)S(=O)(=O)c1c(C)noc1C)O2	1.5	nt	nt	nt	nt
COc1cccc(C(=O)c2c(-c3ccccc3)ncc3cc(OC)c(OC)cc23)c1	-0.9	0.0	-10.6	6.8	26.9*
COc1ccc(CC(=O)OCC(=O)NCCNC(=O)COC(=O)Cc2ccc(OC)cc2)cc1	1.5	0.4	1.7	nt	60.7*
COc1ccc(CN(C)C[C@H]2OCCCC[C@H](C)Oc3ccc(NC(=O)CCC(F)(F)F)cc3C(=O)N([C@H](C)CO)C[C@@H]2C)cc1	1.3	0.0	0.3	15.1[16.7 µM]	28.8*
Cc1ccc(Cl)cc1NC(=S)N(Cc1ccccc1)Cc1cccnc1	-26.1*	nt	nt	nt	12.2
CCCC/C=C/[C@H](c1ccccc1)[C@H](CO)Cc1cccnc1	-45.5	-0.7	5.2	5.7	42.4*
COCCNS(=O)(=O)c1ccc2c3c(cccc13)C(=O)N2C	3.6	nt	nt	32.7	-3.2
CC(=O)NC[C@@H]1[C@@H](c2ccc(C3=CCCC3)cc2)[C@@H](CO)N1C(=O)NC(C)C	-3.0	0.0	112.4*	50.0[16.7 µM]	5.3
C[C@H]1CN([C@@H](C)CO)C(=O)c2cc(NC(=O)Cn3cnnn3)ccc2O[C@@H]1CN(C)C(=O)Nc1ccc(F)cc1	7.7	-0.1	1.3	-3.9[16.7 µM]	-3.9
Nc1ccc2c(c1)C(=O)c1cc(N)c(Cl)cc1-2	-18.6*	-0.1	-4.1	nt	6.4
CCCNC(=O)C[C@H]1C[C@@H]2c3cc(NS(=O)(=O)c4ccc(F)cc4)ccc3O[C@@H]2[C@@H](CO)O1	-3.4	-0.3	6.1	3.2[16.7 µM]	4.1
COCC(=O)Nc1ccc2c(c1)C(=O)N(C)C[C@H](OC)[C@@H](C)CN(C(=O)c1ccccc1)[C@@H](C)CO2	0.7	0.1	95.1*	nt	-2.2
C[C@@H]1CN([C@H](C)CO)C(=O)c2cc(NS(=O)(=O)c3ccc(Cl)cc3)ccc2O[C@@H](C)CCCCO[C@H]1CN(C)S(=O)(=O)c1ccc(Cl)cc1	-8.4	-0.2	5.0	-16.5[16.7 µM]	54.0*
O=S1(=O)CCO[C@H]2Cc3ccccc3[C@H]2N1Cc1ccc(Cl)cc1	-25.2	0.4	-1.1	-0.7	85.2*
CN(CCOCCOc1ccc(Cl)cc1Br)Cc1ccccc1	-36.6*	2.3	nt	nt	-5.6
Cc1ccc(NS(=O)(=O)c2ccc3c(c2)NC(=O)CCS3)c(C)c1	-32.8*	nt	0.1	8.0	1.3
CCC(=O)Nc1ccc2c(c1)OC[C@H](C)N(CCc1ccccc1)C[C@H](C)[C@H](OC)CN(C)C2=O	-0.4	0.1	nt	nt	nt
CCCC#Cc1ccc2c(c1)O[C@@H](CN(C)S(=O)(=O)c1cccc(OC)c1)[C@@H](C)CN([C@H](C)CO)S2(=O)=O	-1.2	0.2	nt	-4.6[16.7 µM]	nt

From PubChem BioAssay
